In publication PMC2151501 (The Journal of General Physiology, 2006):
Entries after “also recorded” stand apart in the source; their conditions may differ. No end group written: not given here.

Assays:
[1] = system: Shaker K+ channels; conditions: 50 mV, ref Murrell-Lagnado and Aldrich, 1993; cited from earlier work
[2] = target: T1, hNav1.5-CW inactivation-deficient mutant Na+ channels (Homo sapiens, UniProt Q14524, A410W/L409C); assay: Use-dependent block during repetitive pulses; assay type: cell-based; conditions: for use-dependent block of peak currents, 20 ms pulses: β4_154–167 n = 6, acetyl-KIFMK-amide n = 5
[3] = target: T2, inactivation-deficient hNav1.5-CW mutant Na+ channels (Homo sapiens, UniProt Q14524, A410W/L409C); assay: On and off rates of β4_154–167 binding at 50 mV; assay type: cell-based
Outline: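 HEK293t cells transiently co-expressing inactivation-deficient hNav1.5-CW with rat β1, whole-cell clamp at 22–24°C, holding −140 mV. Peptide was included in the pipette solution (NaF/NaCl/EGTA/HEPES, pH 7.2) at 25–250 μM. The time-dependent block at 50 mV was fitted single-exponentially. 1/τ was plotted against concentration and fitted by linear regression: slope gave kon, intercept gave koff; n = 5.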

[4] = target: hNav1.5-CW/F1760K mutant Na+ channels (Homo sapiens, UniProt Q14524, A410W/F1760K/L409C); conditions: ref Wang and Wang, cited from earlier work
[5] = system: voltage-gated Na+ channels; conditions: ref Catterall, 1980; Wang and Wang, 2003; Strichartz, et al., 1987; cited from earlier work
[6] = target: T1, hNav1.5-CW inactivation-deficient mutant Na+ channels; assay: Unblocking upon repolarization, two-pulse protocol; assay type: cell-based; conditions: 2 mM in pipette
Outline: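 Whole-cell hNav1.5-CW currents were recorded in HEK293t cells at room temperature with 2 mM peptide in the pipette. A two-pulse protocol with a 10-ms interpulse interval was used. Peak current amplitude at the second pulse was compared with that at the first.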

[7] = system: inactivation-deficient rNav1.2 Na+ channels; conditions: ref Eaholtz et al., 1994; Tang et al., 1996; Wang and Wang, 2005; cited from earlier work
[8] = target: T2, inactivation-deficient hNav1.5-CW mutant Na+ channels; assay: Resurgent Na+ currents near the activation threshold; assay type: cell-based; conditions: 2 mM in pipette, −80 to −20 mV, five cells
Outline: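 Whole-cell recording at room temperature (22–24°C) from transfected HEK293t cells expressing hNav1.5-CW plus rat β1, with 2 mM acetyl-peptide in the internal solution. After the test pulse, tail currents were recorded at −80 to −20 mV in 20-mV steps. Bath: 65 mM NaCl, 85 mM choline Cl, 2 mM CaCl2, 10 mM HEPES, pH 7.4. Five cells.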

[9] = target: T3, inactivation-deficient hNav1.5-L409C/A410W (hNav1.5-CW) Na+ channels (Homo sapiens, UniProt Q14524, A410W/L409C); assay type: cell-based; conditions: intracellular peptide, 50 mV; 25–250 μM for β4_154–167
Outline: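 Transiently transfected HEK293t cells (calcium phosphate; CD8 bead selection; used 1–4 d) expressing hNav1.5-L409C/A410W with rat β1. Peptide at 25–250 μM was dialysed via the pipette. Whole-cell currents were recorded at 50 mV from −140 mV holding, at 22–24°C. Decay was fitted with a single exponential. Steady-state block was taken ∼30 min after break-in.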

[10] = target: T3, inactivation-deficient hNav1.5-L409C/A410W (hNav1.5-CW) Na+ channels; conditions: ref Eaholtz et al., 1994; Tang et al., 1996; Wang and Wang, 2005; cited from earlier work
[11] = system: BTX-modified wild-type hNav1.5 Na+ channels; assay: Time-dependent block of BTX-modified wild-type Na+ currents; assay type: cell-based; conditions: 4 μM BTX; acetyl-KIFMK-amide 2 mM, β4_154–167 1 mM, after 2,000 pulses
Outline: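 Channels were modified by 4 μM BTX (final, from 0.5 mM DMSO stock) in the pipette, which also held either 2 mM acetyl-KIFMK-amide or 1 mM peptide. Cells were held at −140 mV and depolarized to 50 mV. The maintained-to-peak current ratio at 50 mV was measured. Five to six cells.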

[12] = system: Na+ channels in dissociated neurons; conditions: ref Grieco and Raman, 2004; cited from earlier work
[13] = 2 mM in pipette, 50 mV/20 ms at 1 Hz

Substance: ShB peptide: the first 20 amino acids on the NH2 terminus of the Shaker channel (MAAVAGLYGLGEDRQHRKKQ; UniProt P08510 1-20, looked up, fragment)
- koff [1]: 13.8 s⁻¹

Substance: KKLITFILKKTREK [β4_154–167]
- use-dependent block of peak currents, 20 ms pulses [2, 13]: 2.9 ± 1.6%
- koff ([3]; read-out: off rate (koff) of binding): 49.1 s⁻¹
- kon ([3]; read-out: on rate (kon) of binding): 1.01e+07 M⁻¹ s⁻¹

Substance: Batrachotoxin [BTX]
- sensitivity of hNav1.5-CW/F1760K to BTX (in words) [4]; 2003: BTX-resistant
- effect of BTX on voltage-gated Na+ channels (in words) [5]: eliminates the fast inactivation of voltage-gated Na^+ channels

Substance: acetyl-KIFMK-amide
- additional use-dependent block on outward peak and inward tail currents [2, 13]: ~65%
- tail current decay relative to β4_154–167 [2, 13]: four times faster
- use-dependent block of peak currents, 20 ms pulses [2, 13]: 62.4 ± 3.1%
- use-dependent block, 3 ms pulses ([2]; 2 mM in pipette, repetitive pulses, 3 ms, n = 5): 28.5 ± 0.4%
- fitted τ of use-dependent block, 1 ms pulses ([2]; 50 mV for 1 ms at 1 Hz, n = 5): 27.1 pulses
- use-dependent block, 1 ms pulses ([2]; 50 mV for 1 ms at 1 Hz, n = 5): 15.5 ± 0.4%
- fitted τ of use-dependent block, 3 ms pulses ([2]; repetitive pulses, 3 ms, n = 5): 14.5 pulses
- effect of hNav1.5-F1760K on time-dependent block (in words) ([4]; hNav1.5-F1760K, 2005): hinders its time-dependent block
- effect of hNav1.5-F1760K on use-dependent block (in words) ([4]; hNav1.5-F1760K, 2005): abolishes the use-dependent block
- tail current decay τ, short test pulse ([6]; short test pulse, n = 6): 0.23 ± 0.02 ms
- unblocking upon repolarization (in words) ([6]; −140 mV, two-pulse protocol, 10-ms interval, six cells): also occurred rapidly
- restoration of fast inactivation, rNav1.2 (in words) [7]: can restore fast inactivation
- resurgent tail currents near activation threshold (in words), acetyl-KIFMK-amide [8]: elicited robust resurgent currents
- time-dependent block of inactivation-deficient Na+ currents (in words) [9]: restored the fast inactivation phenotype in hNav1.5 inactivation-deficient Na^+ channels
- restoration of fast inactivation, inactivation-deficient hNav1.5 (in words) [10]: can restore fast inactivation
- block of BTX-modified open Na+ channels (in words) [11]: resistant to β4_154–167 and acetyl-KIFMK-amide block; also recorded: little time-dependent block was found

Substance: β-pompilidotoxin
- effect on fast inactivation gating (in words) [12]: slowed the fast inactivation gating considerably
